Rows were chosen to be rich in hits. Some 2.3% of all compounds tested hit in one or more screens of this group.
TRPC4 inh: TRPC4 (mouse) channel inhibition; B-score at 10 µM; Q9QUQ5; HEK293 TRPC4beta/mu-opioid, DAMGO-evoked Fluo4 calcium flux; hits give low values; actives 0.39% (n = 300,000);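 active means B-score over 3 SD under the library average, no early fluorescence shift, positive overall ratio signal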
Target sequence (Q9QUQ5 whole entry, looked up): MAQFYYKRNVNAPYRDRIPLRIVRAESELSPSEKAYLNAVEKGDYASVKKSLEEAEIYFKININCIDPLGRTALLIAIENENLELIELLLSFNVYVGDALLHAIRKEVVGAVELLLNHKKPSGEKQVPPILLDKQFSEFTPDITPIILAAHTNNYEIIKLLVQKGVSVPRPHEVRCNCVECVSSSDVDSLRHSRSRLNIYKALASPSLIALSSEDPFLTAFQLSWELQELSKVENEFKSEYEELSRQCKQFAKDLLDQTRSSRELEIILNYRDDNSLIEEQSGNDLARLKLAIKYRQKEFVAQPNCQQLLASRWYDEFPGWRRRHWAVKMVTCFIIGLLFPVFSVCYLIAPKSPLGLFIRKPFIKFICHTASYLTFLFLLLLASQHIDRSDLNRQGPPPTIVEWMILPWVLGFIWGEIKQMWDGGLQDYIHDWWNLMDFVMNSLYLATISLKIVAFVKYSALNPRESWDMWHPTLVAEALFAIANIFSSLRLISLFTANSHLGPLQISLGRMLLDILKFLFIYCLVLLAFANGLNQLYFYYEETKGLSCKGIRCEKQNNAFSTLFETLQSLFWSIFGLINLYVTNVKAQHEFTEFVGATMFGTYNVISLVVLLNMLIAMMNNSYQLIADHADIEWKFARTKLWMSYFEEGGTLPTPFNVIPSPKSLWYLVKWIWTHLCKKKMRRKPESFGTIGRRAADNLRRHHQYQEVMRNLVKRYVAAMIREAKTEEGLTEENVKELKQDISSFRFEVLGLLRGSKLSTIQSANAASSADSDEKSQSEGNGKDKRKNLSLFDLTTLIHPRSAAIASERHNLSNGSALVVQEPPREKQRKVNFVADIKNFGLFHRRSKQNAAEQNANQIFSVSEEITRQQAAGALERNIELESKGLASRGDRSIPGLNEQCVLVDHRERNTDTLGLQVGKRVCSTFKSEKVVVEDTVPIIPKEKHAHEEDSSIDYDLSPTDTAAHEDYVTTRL
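System: stable TRPC4beta/mu-opioid receptor HEK293 cells; Dosing: single-point compound dosing; Measured by: Fluo4 Ca2+ flux fluorescence; Read-out basis: per-well B score of integrated baseline-normalized Fluo4 ratio.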
TRPC4 potent: TRPC4 (mouse) allosteric potentiation; Q9QUQ5; HEK293 TRPC4beta/mu-opioid, DAMGO EC20, Fluo-4 Ca2+ flux; hits give high values; B-score at 10 µM; actives 0.42% (n = 310,000);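 active means B-score of calcium response area above 5 SD of library B-scores, with initial fluorescence ratio within 5 SD of library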;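 further: B-score of integrated fluorescence ratio over time as area under calcium response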
TRPC4 act: activators of mouse TRPC4 channel. Q9QUQ5. HEK293 TRPC4beta/mu-opioid, Fluo4 calcium fluorescence; hits give high values. B-score at 10 µM. actives 0.49% (n = 310,000). AID 2237;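 active means B-score above 5 SD of library B-scores, and initial fluorescence ratio not above library mean plus 5 SD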;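 further: positive B-score marks a calcium rise read as TRPC4 activation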
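System: HEK293 cells stably co-expressing mouse TRPC4beta and mu-opioid receptor; Schedule: Fluo4 dye loading 45 min at room temperature, 110 s recording; Detection: Fluo4 fluorescence, kinetic; Evaluation: B-scored integrated calcium fluorescence ratio; Controls: buffer (low) and maximal DAMGO (high).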
TRPC6 inhibitor: inhibitors of mouse TRPC6 channel. Q61143. HEK293-TRPC6, membrane potential dye, ACh-evoked depolarization; hits give low values. B-score at 10 µM. actives 1.1% (n = 310,000). AID 2553;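 active means B-score under library mean minus 3 SD, initial fluorescence not abnormally high, positive integrated signal ratio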;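 further: B-score derived from integrated fluorescence ratio over the kinetic read; more negative B-score means stronger inhibition of depolarization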
TRPC6 act: activators of mouse TRPC6 channel; B-score at 10 µM; Q61143; HEK293-TRPC6 membrane potential dye fluorescence; hits give high values; actives 0.13% (n = 310,000); AID 2550;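 active means B-score of the integrated fluorescence ratio above library mean plus 3 SD, and starting fluorescence ratio within library mean plus 5 SD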;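 further: higher score means more depolarization so channel activation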
An asterisk follows results filed as active; i = inactive; . = no result shown.

SMILES | TRPC4 inh | TRPC4 potent | TRPC4 act | TRPC6 inhibitor | TRPC6 act
CCCc1cc(C(=O)Nc2ccc(OC)cc2[N+](=O)[O-])cs1 | i | i | i | i | i
CCOc1ccccc1O[C@H](c1ccccc1)[C@H]1CNCCO1 | i | i | 161* | i | i
COC1=C(Nc2ccc(C)cc2)C(=O)c2ccccc2C1=O | i | i | i | i | i
COC(=O)CSc1nnc(CNS(=O)(=O)c2ccc(Br)cc2)n1C | -6* | i | i | i | i
COc1ccc(CC2(CO)CCN(S(=O)(=O)c3cccc4cccnc34)CC2)cc1 | i | i | i | i | i
Cc1[nH]c2ccc(Br)cc2c(=O)c1CN1CCOCC1 | i | 12* | i | i | i
O=c1c2ccccc2nc(SCc2ccccc2)n1CC1CCCO1 (configuration not stated) | -7* | i | i | i | i
COC1CCCN(Cc2cn(C)nc2-c2ccc(Oc3ccccc3)cc2)C1 (configuration not stated) | i | i | i | i | i
Cc1ccc(OCc2cc(C(=O)N(C)CCc3ccccn3)no2)cn1 | i | i | 81* | i | i
N=c1c2c(ncn1Cc1ccco1)Oc1c(ccc3ccccc13)C2c1ccccc1 (configuration not stated) | i | i | i | i | i
Cc1cccc(C(=O)NC(=S)NC(C)c2ccccc2)c1 (configuration not stated) | i | i | i | i | i
CCCSc1nc(N)nc(-c2cccs2)c1C#N | -6* | i | i | i | i
CC(C)Cn1c(N)c(C(=O)COC(=O)c2ccc([N+](=O)[O-])o2)c(=O)n(C)c1=O | i | i | i | i | i
Cc1ccc(SC[C@H](Cc2ccccc2)N2CCN(CC(C)C)CCC2=O)cc1 | . | i | 47* | i | i
Cc1ccc(C)c(NC(=O)CN(C)C(=O)c2oc3c(Cl)cccc3c2C)c1 | i | i | i | i | i
O=C1CN(C(=O)c2c(F)cccc2F)C(c2ccc(F)cc2)c2cc(F)ccc2N1 (configuration not stated) | i | i | i | i | i
CC(=C1C(=O)c2ccccc2C1=O)N1CCN(Cc2ccccc2)CC1 | i | i | i | i | i
Brc1ccccc1CN1CCN(Cc2c[nH]c3ccccc23)CC1 | -6* | i | i | i | i
CCOc1ccc(N/C(N)=N/c2nc(C)cc(C)n2)cc1 | i | i | i | i | i
CCOC(=O)c1c(-c2ccc(OC)cc2)oc2ccc(O)cc12 | i | 17* | i | i | i
CCCCn1c(SCC(=O)N2c3ccccc3Sc3ccccc32)nc2c1c(=O)n(C)c(=O)n2C | i | 117* | i | i | i
Cc1ccc2nc(SC(C)C(=O)Nc3cccc([N+](=O)[O-])c3)[nH]c2c1 (configuration not stated) | i | i | i | i | i
Cc1ccc(-n2c(-c3ccccc3)c[n+]3c2CCc2ccccc2-3)c(C)c1 | i | i | i | -5.5* | i
O=[N+]([O-])c1cccc(-c2ccc(CN3CCCCC3)o2)c1 | i | 13* | i | i | i
COc1ccc(F)cc1S(=O)(=O)NCc1cc(=O)n(C)c(=O)n1C | i | i | i | i | i
SMILES | TRPC4 inh | TRPC4 potent | TRPC4 act | TRPC6 inhibitor | TRPC6 act
O=C(N/N=C/c1ccccn1)c1[nH]c2ccc([N+](=O)[O-])cc2c1-c1ccccc1 | -6* | i | i | i | i
CCC(c1nnnn1CCc1ccccc1)N(Cc1ccco1)Cc1cc2cccc(C)c2[nH]c1=O (configuration not stated) | i | 11* | i | i | i
Cc1occc1C(=O)NC1CCCN(Cc2ccc(Cl)cc2)C1 (configuration not stated) | i | i | 62* | i | i
COC(Cc1ccccc1N1CCCC1=O)OC | i | i | i | i | i
COC(=O)[C@@]12CCCCN1[C@H](c1ccc(-c3cccc(Cl)c3)c(OC)c1)[C@H]1C(=O)N(C)C(=O)[C@H]12 | i | 25* | i | i | i
COc1cccc(CN(C(=O)c2ccc([N+](=O)[O-])cc2)C2CCS(=O)(=O)C2)c1 (configuration not stated) | i | i | i | i | i
Nc1ccc(C(=O)OCC(=O)NC(=O)c2ccccc2)cc1[N+](=O)[O-] | i | i | i | i | i
CC12CN3CC(C)(CN(C1)C3c1ccc(Cl)cc1Cl)C2O (configuration not stated) | -6* | i | 48* | i | i
Cc1ccc(S(=O)(=O)NCCC(=O)Nc2ccc(C)cc2C(=O)c2ccccc2)cc1 | i | i | i | i | i
N#CC1(NC(=O)COC(=O)c2nccnc2N)CCCCC1 | i | i | i | i | i
CC(NC(=O)c1ccc(S(=O)(=O)N(C)C)cc1)c1ccc(-n2ccnc2)cc1 (configuration not stated) | i | i | i | i | i
c1ccc2c(-c3cn4ccccc4n3)c[nH]c2c1 | -9* | i | i | -5.5* | i
COc1ccc(CN(C)C(=O)c2ccc(NC(=O)CC3SC(N4CCCC4)=NC3=O)cc2)c(OC)c1OC (configuration not stated) | i | i | i | i | i
COc1ccc(NC(=O)NC2CCCc3ccccc32)c(OC)c1 (configuration not stated) | i | i | i | i | i
COc1ccc(C(CNC(=O)c2ccc(S(=O)(=O)Nc3ccc(F)cc3)cc2)N(C)C)cc1 (configuration not stated) | i | i | 66* | i | i
COC(CNc1nc(SC)nc2sc3c(c12)CCN(C)C3)OC | i | i | i | i | i
Cc1cc(Nc2ccccc2)nc(NCc2ccccc2)n1 | -6* | i | i | i | i
Cc1cc(C)n(C(=O)/C(C#N)=N/Nc2cc(Cl)cc(Cl)c2)n1 | i | i | i | -6.5* | i
CC(=C/c1ccccc1)/C=N/n1c(-c2ccncc2)n[nH]c1=S | i | 15* | i | i | i
Cn1c(=S)[nH]c2sc3c(c2c1=O)CCC(C(C)(C)C)C3 (configuration not stated) | i | i | i | i | i
C/C(N)=C(/C#N)C(=O)COC(=O)CC12CC3CC(CC(C3)C1)C2 | -7* | i | i | i | i
CCOc1ccccc1N(C(=O)c1snc(C(N)=O)c1N)C(C(=O)NCc1ccccc1)c1ccc(O)cc1 (configuration not stated) | -9* | i | i | i | i
CN(C)C(CNC(=S)Nc1ccc(F)cc1)c1cccnc1 (configuration not stated) | i | i | 80* | i | i
C[n+]1c2n(c3ccccc31)N=C(c1ccc(-c3ccccc3)cc1)CS2 | i | i | i | i | i
COc1cc(OC)c(C2N(c3ccc(Cl)cc3)C(=O)C3CCCN32)cc1OC (configuration not stated) | i | 12* | i | i | i
CN(C)c1ccc(-c2sc(Nc3ccccc3)n[n+]2-c2ccc(F)cc2)cc1 | i | i | 222* | i | i
